ChEMBL document CHEMBL4393705, “New chalcone-sulfonamide hybrids exhibiting anticancer and antituberculosis activity” (Eur J Med Chem, 2019)

What was measured:
OVCAR-4 = assay: Anticancer activity against human OVCAR4 cells assessed as cell growth inhibition measured after 48 hrs by SRB assay; type: functional; conditions: OVCAR-4, 48 h
How it was run: (§1)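 NCI-60 five-dose screen at 100, 10, 1.0, 0.1 and 0.01 µM final. Cells in RPMI-1640 with 5% FBS and 2 mM glutamine were seeded 24 h ahead at 37°C, 5% CO2. Compound exposure was 48 h, followed by TCA fixation and SRB staining, read at 515 nm. GI50 is the concentration giving 50% lower net protein increase than control, using time-zero plates.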

SN12C = assay: Anticancer activity against human SN12C cells assessed as cell growth inhibition measured after 48 hrs by SRB assay; type: functional
How it was run: (§2)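 NCI 60-cell screen, five-dose mode at 100, 10, 1.0, 0.1 and 0.01 µM. Cells grown in RPMI-1640 with 5% FBS and 2 mM L-glutamine, seeded and held 24 h at 37°C, 5% CO2, then exposed for 48 h. Fixed with cold TCA (10% final), stained with 0.4% SRB and read at 515 nm. Time-zero plates were used. GI50 is the concentration giving 50% lower net protein increase than control.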

IGROV-1 = assay: Anticancer activity against human IGROV1 cells assessed as cell growth inhibition measured after 48 hrs by SRB assay; type: functional; conditions: IGROV-1, 48 h; how it was run: as §1
NCI-H226 = assay: Anticancer activity against human NCI-H226 cells assessed as cell growth inhibition measured after 48 hrs by SRB assay; type: functional; conditions: NCI-H226, 48 h; for CC50: read-out: LC50 (the source's name); how it was run: as §1
A549 = assay: Anticancer activity against human A549 cells assessed as cell growth inhibition measured after 48 hrs by SRB assay; type: functional; conditions: A549, 48 h; how it was run: as §1
HT-29 = assay: Anticancer activity against human HT-29 cells assessed as cell growth inhibition measured after 48 hrs by SRB assay; type: functional; conditions: HT-29, 48 h; how it was run: as §1
HCT-116 = assay: Anticancer activity against human HCT116 cells assessed as cell growth inhibition measured after 48 hrs by SRB assay; type: functional; conditions: HCT-116, 48 h; how it was run: as §1
786-0 = assay: Anticancer activity against human 786-O cells assessed as cell growth inhibition measured after 48 hrs by SRB assay; type: functional; conditions: 786-0, 48 h; for CC50: read-out: LC50 (the source's name); how it was run: as §1
Malme-3M = assay: Anticancer activity against human MALME-3M cells assessed as cell growth inhibition measured after 48 hrs by SRB assay; type: functional; how it was run: as §1
NCI-H23 = assay: Anticancer activity against human NCI-H23 cells assessed as cell growth inhibition measured after 48 hrs by SRB assay; type: functional; conditions: NCI-H23, 48 h; how it was run: as §1
UO-31 = assay: Anticancer activity against human UO31 cells assessed as cell growth inhibition measured after 48 hrs by SRB assay; type: functional; conditions: UO-31, 48 h; for CC50: read-out: LC50 (the source's name); how it was run: as §2
SK-MEL-5 = assay: Anticancer activity against human SK-MEL-5 cells assessed as cell growth inhibition measured after 48 hrs by SRB assay; type: functional; conditions: SK-MEL-5, 48 h; for CC50: read-out: LC50 (the source's name); how it was run: as §2
SK-MEL-2 = assay: Anticancer activity against human SK-MEL-2 cells assessed as cell growth inhibition measured after 48 hrs by SRB assay; type: functional; conditions: SK-MEL-2, 48 h; for CC50: read-out: LC50 (the source's name); how it was run: as §2
U-251 = assay: Anticancer activity against human U251 cells assessed as cell growth inhibition measured after 48 hrs by SRB assay; type: functional; conditions: U-251, 48 h; how it was run: as §2
SF-268 = assay: Anticancer activity against human SF268 cells assessed as cell growth inhibition measured after 48 hrs by SRB assay; type: functional; conditions: SF-268, 48 h; how it was run: as §1
NIH3T3 = assay: Cytotoxicity against mouse 3T3 cells assessed as cell viability measured after 48 hrs by MTT assay; type: cell-based; conditions: nih3t3, 48 h
How it was run: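 3T3 fibroblasts in DMEM with 10% FBS and penicillin-streptomycin, seeded at 10^4 cells/well 24 h prior. Exposed 48 h to two-fold serial dilutions from a 100 mg/mL DMSO stock. MTT (5 mg/mL in PBS) added for 1.5 h, formazan dissolved in DMSO, read at 530 nm. Duplicate runs on different days. Value interpolated between DMSO (100%) and cycloheximide (0%) controls.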

SF-539 = assay: Anticancer activity against human SF539 cells assessed as cell growth inhibition measured after 48 hrs by SRB assay; type: functional; conditions: SF-539, 48 h; for CC50: read-out: LC50 (the source's name); how it was run: as §2
K562 = assay: Anticancer activity against human K562 cells assessed as cell growth inhibition measured after 48 hrs by SRB assay; type: functional; conditions: K562, 48 h; for CC50: read-out: LC50 (the source's name); how it was run: as §1
KM12 = assay: Anticancer activity against human KM12 cells assessed as cell growth inhibition measured after 48 hrs by SRB assay; type: functional; conditions: KM12, 48 h; how it was run: as §1
[1] = tested on: Mycolicibacterium smegmatis; assay: Antibacterial activity against Mycobacterium smegmatis MC2 155 measured after 48 hrs by agar dilution SPOTi assay; type: functional; conditions: MC2 155, 48 h
How it was run: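 SPOTi agar dilution on Middlebrook 7H10 without OADC. Cells were passaged in Middlebrook 7H9 and then spotted. Compounds were tested at 100, 50, 20, 10 and 5 mg/L, with kanamycin as positive control. Plates were incubated 48 h at 37°C. MIC was taken as the lowest concentration with no visible growth.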

SW-620 = assay: Anticancer activity against human SW620 cells assessed as cell growth inhibition measured after 48 hrs by SRB assay; type: functional; conditions: SW-620, 48 h; for CC50: read-out: LC50 (the source's name); how it was run: as §2
HCT-15 = assay: Anticancer activity against human HCT15 cells assessed as cell growth inhibition measured after 48 hrs by SRB assay; type: functional; conditions: HCT-15, 48 h; how it was run: as §1
NCI/ADR-RES = assay: Anticancer activity against human NCI/ADR-RES cells assessed as cell growth inhibition measured after 48 hrs by SRB assay; type: functional; how it was run: as §1
NCI-H522 = assay: Anticancer activity against human NCI-H522 cells assessed as cell growth inhibition measured after 48 hrs by SRB assay; type: functional; conditions: NCI-H522, 48 h; for CC50: read-out: LC50 (the source's name); how it was run: as §1
PC-3 = assay: Anticancer activity against human PC3 cells assessed as cell growth inhibition measured after 48 hrs by SRB assay; type: functional; conditions: PC-3, 48 h; how it was run: as §1
COLO 205 = assay: Anticancer activity against human COLO205 cells assessed as cell growth inhibition measured after 48 hrs by SRB assay; type: functional; conditions: COLO 205, 48 h; how it was run: as §1
TK-10 = assay: Anticancer activity against human TK10 cells assessed as cell growth inhibition measured after 48 hrs by SRB assay; type: functional; conditions: TK-10, 48 h; for CC50: read-out: LC50 (the source's name); how it was run: as §2
OVCAR-3 = assay: Anticancer activity against human OVCAR3 cells assessed as cell growth inhibition measured after 48 hrs by SRB assay; type: functional; conditions: OVCAR-3, 48 h; how it was run: as §1

With `COc1ccc(C(=O)/C=C/c2ccc(Cl)cc2)cc1S(N)(=O)=O` the GI50 (OVCAR-4) was 3.47 µM, the LC50 (OVCAR-4) was 40.4 µM and the GI50 (SN12C) was 2.72 µM. The LC50 (concentration giving 50% net cell kill) (SN12C) was 31.5 µM, the GI50 (IGROV-1) was 2.67 µM and the LC50 (concentration giving 50% net cell kill) (IGROV-1) was 48.1 µM. For the same compound, the GI50 (NCI-H226) was 3.66 µM, the CC50 (NCI-H226) was 95.7 µM and the GI50 (A549) was 2.69 µM. It also gave an LC50 (concentration killing 50% of cells) (A549) of 30.8 µM, a GI50 (HT-29) of 3.26 µM and an LC50 (concentration giving 50% net cell kill) (HT-29) of 84 µM. For the same compound, the GI50 (HCT-116) was 1.36 µM, the LC50 (concentration killing 50% of cells present at start) (HCT-116) was 5.36 µM and the GI50 (786-0) was 1.74 µM. The CC50 (786-0) was 7.82 µM, the GI50 (Malme-3M) was 5.89 µM and the LC50 (Malme-3M) was 54.8 µM. For the same compound, the GI50 (NCI-H23) was 2.54 µM, the LC50 (NCI-H23) was 40.9 µM and the GI50 (UO-31) was 1.89 µM. It also gave a CC50 (UO-31) of 22 µM, a GI50 (SK-MEL-5) of 5.69 µM and a CC50 (SK-MEL-5) of 42.7 µM. For the same compound, the GI50 (SK-MEL-2) was 12.4 µM, the CC50 (SK-MEL-2) was 53.2 µM and the GI50 (U-251) was 1.96 µM. It also gave an LC50 (U-251) of 9.33 µM, a GI50 (SF-268) of 3.13 µM and an LC50 (concentration giving 50% net cell kill) (SF-268) of 38.3 µM. For the same compound, the LC50 (NIH3T3) was 4.1 µM, the GI50 (SF-539) was 1.6 µM and the CC50 (SF-539) was 6.82 µM. For the same compound, the GI50 (K562) was 0.57 µM, the CC50 (K562) was greater than 100 µM and the GI50 (KM12) was 1.73 µM. The LC50 (lethal concentration, 50% net cell kill) (KM12) was 8.26 µM, the MIC [1] was greater than 175 µM and the GI50 (SW-620) was 1.76 µM. It also gave a CC50 (SW-620) of 8.45 µM, a GI50 (HCT-15) of 2.14 µM and an LC50 (concentration killing 50% of cells) (HCT-15) of 59.3 µM. It also gave a GI50 (NCI/ADR-RES) of 3.64 µM, an LC50 (NCI/ADR-RES) greater than 100 µM and a GI50 (NCI-H522) of 1.93 µM. For the same compound, the CC50 (NCI-H522) was 12.1 µM, the GI50 (PC-3) was 2.24 µM and the LC50 (PC-3) was 17 µM. It also gave a GI50 (COLO 205) of 2.03 µM, an LC50 (concentration giving 50% net cell kill) (COLO 205) of 17.4 µM and a GI50 (TK-10) of 2.47 µM. The CC50 (TK-10) was 27.5 µM, the GI50 (OVCAR-3) was 2.04 µM and the LC50 (OVCAR-3) was 9.7 µM.
Work on `COc1ccc(C(=O)/C=C/c2ccc(Cl)cc2)cc1S(=O)(=O)Nc1c(N)nc(SC)[nH]c1=O` yielded a GI50 (OVCAR-4) of 4.5 µM, an LC50 (OVCAR-4) of 43.6 µM and a GI50 (SN12C) of 3.45 µM. It also gave an LC50 (concentration giving 50% net cell kill) (SN12C) of 73.4 µM, a GI50 (IGROV-1) of 3.25 µM and an LC50 (concentration giving 50% net cell kill) (IGROV-1) of 80.2 µM. It also gave a GI50 (NCI-H226) of 2.34 µM, a CC50 (NCI-H226) of 52.9 µM and a GI50 (A549) of 2.57 µM. It also gave an LC50 (concentration killing 50% of cells) (A549) of 30 µM, a GI50 (HT-29) of 2.93 µM and an LC50 (concentration giving 50% net cell kill) (HT-29) of 45.3 µM. The GI50 (HCT-116) was 1.56 µM, the LC50 (concentration killing 50% of cells present at start) (HCT-116) was 5.55 µM and the GI50 (786-0) was 1.95 µM. It also gave a CC50 (786-0) of 8.74 µM, a GI50 (Malme-3M) of 3.02 µM and an LC50 (Malme-3M) of 41.8 µM. It also gave a GI50 (NCI-H23) of 2.53 µM, an LC50 (NCI-H23) of 40.4 µM and a GI50 (UO-31) of 1.89 µM. For the same compound, the CC50 (UO-31) was 12.9 µM, the GI50 (SK-MEL-5) was 2.72 µM and the CC50 (SK-MEL-5) was 32 µM. The GI50 (SK-MEL-2) was 12.8 µM, the CC50 (SK-MEL-2) was 61.1 µM and the GI50 (U-251) was 1.58 µM. The LC50 (U-251) was 6.16 µM, the GI50 (SF-268) was 2.69 µM and the LC50 (concentration giving 50% net cell kill) (SF-268) was 36.1 µM. For the same compound, the LC50 (NIH3T3) was 13 µM, the GI50 (SF-539) was 2.1 µM and the CC50 (SF-539) was 15.1 µM. The GI50 (K562) was 2.77 µM, the CC50 (K562) was greater than 100 µM and the GI50 (KM12) was 2.09 µM. It also gave an LC50 (lethal concentration, 50% net cell kill) (KM12) of 9.76 µM, an MIC [1] greater than 175 µM and a GI50 (SW-620) of 1.58 µM. It also gave a CC50 (SW-620) of 28.3 µM, a GI50 (HCT-15) of 3.24 µM and an LC50 (concentration killing 50% of cells) (HCT-15) of 83.9 µM. The GI50 (NCI/ADR-RES) was 40.1 µM, the LC50 (NCI/ADR-RES) was greater than 100 µM and the GI50 (NCI-H522) was 1.88 µM. It also gave a CC50 (NCI-H522) of 8.83 µM, a GI50 (PC-3) of 2.53 µM and an LC50 (PC-3) of 32.8 µM. The GI50 (COLO 205) was 1.76 µM, the LC50 (concentration giving 50% net cell kill) (COLO 205) was 6.68 µM and the GI50 (TK-10) was 2.98 µM. It also gave a CC50 (TK-10) of 32.3 µM, a GI50 (OVCAR-3) of 1.94 µM and an LC50 (OVCAR-3) of 8 µM.
